According to ChEMBL document CHEMBL1154092, “Chiral 3-(4,5-dihydrooxazol-2-yl)phenyl alkylcarbamates as novel FAAH inhibitors: Insight into FAAH enantioselectivity by molecular docking and interaction fields” (Eur J Med Chem, 2009):

Tests used:
[1] = molecular target: T1, Monoglyceride lipase (Rattus norvegicus) (UniProt Q8R431); assay: Inhibition of MGL in Wistar rat cerebellar membrane at 100 uM by reversed-phase HPLC relative to control; assay type: cell membranes; conditions: Cerebellum
T1 sequence (whole entry): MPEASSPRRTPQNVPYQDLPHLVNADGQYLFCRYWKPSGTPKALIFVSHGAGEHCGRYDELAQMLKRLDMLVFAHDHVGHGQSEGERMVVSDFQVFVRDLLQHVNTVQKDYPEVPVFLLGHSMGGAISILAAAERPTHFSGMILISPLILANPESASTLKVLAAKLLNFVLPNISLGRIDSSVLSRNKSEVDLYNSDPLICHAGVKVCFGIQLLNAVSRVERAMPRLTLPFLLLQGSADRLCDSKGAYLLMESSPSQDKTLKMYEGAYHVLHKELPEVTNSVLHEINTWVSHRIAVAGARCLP
How it was run: (§1)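 Cerebellar membranes from 4-week male Wistar rats. 10 µg protein preincubated with compound 30 min at 25 °C in Tris-HCl pH 7.4, EDTA, 0.5% BSA, 1.25% DMSO. Incubation 90 min at 25 °C with 5 µg protein and 50 μM 2-AG (100 mM NaCl, 5 mM MgCl₂). Stopped with acidified acetonitrile at 0 and 90 min. Arachidonic acid by C18 HPLC, UV 211 nm. Activity as % of control, n = 2.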

[2] = molecular target: T2, Fatty-acid amide hydrolase 1 (Rattus norvegicus, UniProt P97612); assay: Inhibition of FAAH in Wistar rat brain assessed as by liquid scintillation counting
T2 sequence (P97612 whole entry): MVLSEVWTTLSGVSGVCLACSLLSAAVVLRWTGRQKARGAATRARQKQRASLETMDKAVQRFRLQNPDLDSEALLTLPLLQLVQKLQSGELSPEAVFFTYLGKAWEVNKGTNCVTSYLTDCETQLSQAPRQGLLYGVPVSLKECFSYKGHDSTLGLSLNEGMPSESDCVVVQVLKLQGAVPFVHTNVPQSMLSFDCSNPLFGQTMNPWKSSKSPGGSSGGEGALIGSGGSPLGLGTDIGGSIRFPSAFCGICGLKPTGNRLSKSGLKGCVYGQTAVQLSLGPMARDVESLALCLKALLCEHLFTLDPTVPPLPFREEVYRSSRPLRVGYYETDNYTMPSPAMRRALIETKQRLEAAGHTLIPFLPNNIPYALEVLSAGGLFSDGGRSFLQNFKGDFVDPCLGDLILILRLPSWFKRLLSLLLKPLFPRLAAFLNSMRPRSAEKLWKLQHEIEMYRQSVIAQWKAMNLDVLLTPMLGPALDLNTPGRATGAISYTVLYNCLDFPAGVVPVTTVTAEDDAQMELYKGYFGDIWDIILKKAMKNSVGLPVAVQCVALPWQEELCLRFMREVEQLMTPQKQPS
How it was run: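 Rat cerebrum homogenate (8-week male Wistar, whole brain minus cerebellum, 10,000g supernatant in 0.1 M K phosphate pH 7.4) as enzyme, 18 µg protein. Preincubated with compound 10 min at 37 °C, then 2 μM [³H]AEA (ethanolamine 1-³H) added for 10 min at 37 °C. Buffer has 0.5% BSA, DMSO up to 5%. Stopped with EtOAc. Aqueous [³H]ethanolamine counted. Three independent experiments in duplicate; IC50 by nonlinear regression.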

[3] = molecular target: T3, Monoglyceride lipase (Homo sapiens) (UniProt Q99685); assay: Inhibition of human recombinant MGL by liquid scintillation counting; conditions: concentration not given here
T3 sequence (whole entry): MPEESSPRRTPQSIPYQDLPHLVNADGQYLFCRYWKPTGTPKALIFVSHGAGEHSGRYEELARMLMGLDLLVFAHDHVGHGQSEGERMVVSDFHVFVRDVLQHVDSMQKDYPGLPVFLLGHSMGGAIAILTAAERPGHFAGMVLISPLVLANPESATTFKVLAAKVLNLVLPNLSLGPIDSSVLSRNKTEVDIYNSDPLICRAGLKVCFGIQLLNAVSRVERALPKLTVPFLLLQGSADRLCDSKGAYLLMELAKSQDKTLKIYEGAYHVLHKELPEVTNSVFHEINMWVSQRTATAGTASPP
How it was run: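 hrMGL preincubated with compound 10 min at 37 °C in 50 mM Tris-HCl pH 7.4, 1 mM EDTA, 0.5% BSA, DMSO ≤5%. Then [³H]2-oleoylglycerol (glycerol-1,2,3-³H) added to 50 μM final for 10 min at 37 °C. Stopped with EtOAc. Aqueous-phase [³H]glycerol counted by liquid scintillation.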

[4] = molecular target: T1, Monoglyceride lipase (Rattus norvegicus); assay: Inhibition of MGL in Wistar rat cerebellar membrane at 1 uM by reversed-phase HPLC relative to control; assay type: cell membranes; conditions: Cerebellum; how it was run: as §1

Row | SMILES | inhibition [1] [%] | IC50 [2] [nM] | inhibition [3] [%] | inhibition [4] [%]
1 | C[C@H]1COC(c2cccc(OC(=O)NC3CCCC3)c2)=N1 | 28 | 110 |  | 
2 | O=C(NC1CCCCC1)Oc1cccc(C2=N[C@@H](Cc3c[nH]c4ccccc34)CO2)c1 | 25 | 1900 |  | 
3 | CCCNC(=O)Oc1cccc(C2=NCCO2)c1 | 32 | 33 |  | 
4 | CCCNC(=O)Oc1cccc(-c2nc3ncncc3o2)c1 |  | 4500 | 18 | 
5 | C[C@H]1CN=C(c2cccc(OC(=O)NC3CCCCC3)c2)O1 |  | 6.8 | 14 | 
6 | C[C@H]1COC(c2cccc(OC(=O)NC3CCCCC3)c2)=N1 | 28 | 51 |  | 
7 | O=C(NC1CCCCC1)Oc1cccc(C2=N[C@H](Cc3ccccc3)CO2)c1 | 14 | 590 |  | 
8 | CCCNC(=O)Oc1cccc(-c2nc3ccccc3o2)c1 | 26 | 3000 |  | 
9 | C[C@@H]1CN=C(c2cccc(OC(=O)NC3CCCCC3)c2)O1 |  | 73 | 13 | 
10 | COC(=O)[C@@H]1COC(c2cccc(OC(=O)NC3CCCCC3)c2)=N1 | 25 | 9.4 |  | 
11 | CC1(C)COC(c2cccc(OC(=O)NC3CCCCC3)c2)=N1 | 20 | 46 |  | 
12 | O=C(NC1CCCCC1)Oc1cccc(C2=N[C@@H](Cc3ccccc3)CO2)c1 | 17 | 2100 |  | 
13 | CCCNC(=O)Oc1cccc(-c2nc3ncccc3o2)c1 | 29 | 680 |  | 
14 | COC(=O)[C@H]1COC(c2cccc(OC(=O)NC3CCCCC3)c2)=N1 | 35 | 90 |  | 
15 | C[C@@H]1COC(c2cccc(OC(=O)NC3CCCCC3)c2)=N1 | 16 | 16 |  | 
16 | CC1(C)COC(c2cccc(OC(=O)NC3CCCC3)c2)=N1 | 28 | 65 |  | 
17 | O=C(NC1CCCCC1)Oc1cccc(C2=NCCO2)c1 | 22 | 1.2 |  | 
18 | O=C(NC1CCCC1)Oc1cccc(C2=NCCO2)c1 |  | 13 |  | 10
